Test results as given in ChEMBL document CHEMBL1123688, “Synthesis of 7,12-dihydropyrido[3,4-b:5,4-b']diindoles. A novel class of rigid, planar benzodiazepine receptor ligands” (J Med Chem, 1987).
Activity calls are given as the source filed them. No cut-off for these calls is given here.

How the values were obtained:
[1] = biological target: GABA-A receptor; anion channel; assay: Inhibition of [3H]-diazepam binding to GABA-A benzodiazepine receptor of rat cerebral cortical membranes; assay type: cell membranes, Membrane
Mus musculus [2] = assay: Antagonism of Diazepam (2.5 mg/kg) anticonvulsant effect in mice treated with (pentylenetetrazole) PTZ (80 mg/kg); assay type: functional
In short: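 Adult male NIH-colony mice (20-25 g), groups of 10, got graded ip doses of test agent or vehicle (0.1 mL). Diazepam 2.5 mg/kg ip followed 15 min later, then PTZ 80 mg/kg 15 min after that. Score: tonic-clonic convulsions. ED50 = dose that blocks diazepam's anticonvulsant effect in 50% of mice.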

Mus musculus [3] = assay: Convulsant effect in mice treated with subconvulsant (pentylenetetrazole) PTZ (40 mg/kg), ineffective at 30 mg/kg; assay type: functional, organism-based; set-up: dose 30 mg/kg
Mus musculus [4] = assay: Convulsant effect in mice treated with subconvulsant (pentylenetetrazole) PTZ (40 mg/kg); assay type: functional
Mus musculus [5] = organism: Mus musculus; assay: In vitro ability to induce convulsions in mice
Mus musculus [6] = assay: Protection of mice against maximal electroshock (MES)-induced convulsions after administration of 38 mg/kg; assay type: functional

SMILES	IC50 [1] [nM]	ED50 (Mus musculus [2]) [mg/kg]	further results
Clc1cccc2c1[nH]c1c3c4ccccc4nc-3c[nH]c12	80		
Fc1ccc2[nH]c3c4c5ccccc5nc-4c[nH]c3c2c1	16	24	ED50 (Mus musculus [3]): inactive
Clc1cccc2[nH]c3c4c5ccccc5nc-4c[nH]c3c12	715		
COc1ccc2c(c1)[nH]c1c2ncc2[nH]c3ccccc3c21	8	3.9	ED50 (Mus musculus [4]): 7 mg/kg
Clc1ccc2c(c1)[nH]c1c2ncc2[nH]c3ccccc3c21	10	2.5	ED50 (Mus musculus [3]): inactive
c1ccc2c(c1)[nH]c1c2ncc2[nH]c3ccccc3c21	4	21.3	ED50 (Mus musculus [4]): 15.1 mg/kg
Fc1cccc2c1[nH]c1c3c4ccccc4nc-3c[nH]c12	12		
COc1ccc2[nH]c3c4c5ccccc5nc-4c[nH]c3c2c1	890		
Fc1ccc2c(c1)[nH]c1c3c4ccccc4nc-3c[nH]c12	7		
Clc1ccc2[nH]c3c4c5ccccc5nc-4c[nH]c3c2c1	2150		
CN1C(=O)CN=C(c2ccccc2)c2cc(Cl)ccc21 [DIAZEPAM]			ED50 (Mus musculus [5]): 3.4 mg/kg; Survivors (Mus musculus [6]): 100%
